# Measurements from ChEMBL document CHEMBL4152256, “Structure-activity relationship of new antimalarial 1-aryl-3-susbtituted propanol derivatives: Synthesis, preliminary toxicity profiling, parasite life cycle stage studies, target exploration, and targeted delivery” (Eur J Med Chem, 2018).
# Active and inactive are the calls of the source. The calls are words filed in the database; no cut-off is given here.
# Experiments:
# [1] = Selectivity index, ratio of CC50 for human HepG2A16 cells by MTT assay to IC50 for multidrug-resistant Plasmodium falciparum FCR-3; type: toxicity
# Outline: (§1)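 HepG2-A16 human hepatoma cells were tested by MTT viability assay to give CC50. Blood-stage activity was measured against the multidrug-resistant P. falciparum FCR-3 strain by [3H]-hypoxanthine incorporation to give IC50. SI = CC50 HepG2 / FCR-3 IC50.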
# [2] = Cytotoxicity against human HepG2A16 cells; type: cell-based
# Plasmodium falciparum [3] = test: Antiplasmodial activity against multidrug-resistant Plasmodium falciparum FCR-3 by [3H]-hypoxanthine incorporation assay; type: functional, organism-based, FCR-3/Gambia
# Outline: (§2)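 Blood-stage P. falciparum 3D7 and FCR-3 were tested by a modified [3H]-hypoxanthine incorporation assay. Chloroquine was the reference in all runs.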
# [4] = Cytotoxicity against human HepG2A16 cells by MTT assay; type: cell-based
# Outline: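 MTT viability assay on HepG2-A16 cells, giving CC50 values.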
# [5] = Selectivity index, ratio of CC50 for human HepG2A16 cells to IC50 for multidrug-resistant Plasmodium falciparum FCR-3; type: toxicity; outline: as §1
# Plasmodium falciparum [6] = test: Antiplasmodial activity against chloroquine-sensitive Plasmodium falciparum 3D7 by [3H]-hypoxanthine incorporation assay; type: functional, organism-based; outline: as §2
# Plasmodium falciparum [7] = test: Binding affinity to Plasmodium falciparum GRP94 nucleotide binding domain at 0.5 mM by SYPRO orange dye based DSF analysis
# Outline: (§3)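 Recombinant P. falciparum Hsp90 or GRP94 nucleotide-binding domain (0.05–0.2 mg/mL, optimized per protein) in 25 mM HEPES pH 7.5, 250 mM NaCl. Compound final concentration was 0.5 mM, with SYPRO Orange at 1:1000. Samples were heated from 18 to 90 °C at 1 °C/min. Tm was taken as the Boltzmann-fit inflection point. ΔTm = Tm with ligand minus Tm without, and shifts beyond ±1 °C were counted significant.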
# [8] = molecular target: T1, HSP90 (Plasmodium falciparum 3D7) (UniProt Q8IL32); test: Binding affinity to Plasmodium falciparum HSP90 nucleotide binding domain at 0.5 mM by SYPRO orange dye based DSF analysis; outline: as §3
# T1 sequence (whole entry): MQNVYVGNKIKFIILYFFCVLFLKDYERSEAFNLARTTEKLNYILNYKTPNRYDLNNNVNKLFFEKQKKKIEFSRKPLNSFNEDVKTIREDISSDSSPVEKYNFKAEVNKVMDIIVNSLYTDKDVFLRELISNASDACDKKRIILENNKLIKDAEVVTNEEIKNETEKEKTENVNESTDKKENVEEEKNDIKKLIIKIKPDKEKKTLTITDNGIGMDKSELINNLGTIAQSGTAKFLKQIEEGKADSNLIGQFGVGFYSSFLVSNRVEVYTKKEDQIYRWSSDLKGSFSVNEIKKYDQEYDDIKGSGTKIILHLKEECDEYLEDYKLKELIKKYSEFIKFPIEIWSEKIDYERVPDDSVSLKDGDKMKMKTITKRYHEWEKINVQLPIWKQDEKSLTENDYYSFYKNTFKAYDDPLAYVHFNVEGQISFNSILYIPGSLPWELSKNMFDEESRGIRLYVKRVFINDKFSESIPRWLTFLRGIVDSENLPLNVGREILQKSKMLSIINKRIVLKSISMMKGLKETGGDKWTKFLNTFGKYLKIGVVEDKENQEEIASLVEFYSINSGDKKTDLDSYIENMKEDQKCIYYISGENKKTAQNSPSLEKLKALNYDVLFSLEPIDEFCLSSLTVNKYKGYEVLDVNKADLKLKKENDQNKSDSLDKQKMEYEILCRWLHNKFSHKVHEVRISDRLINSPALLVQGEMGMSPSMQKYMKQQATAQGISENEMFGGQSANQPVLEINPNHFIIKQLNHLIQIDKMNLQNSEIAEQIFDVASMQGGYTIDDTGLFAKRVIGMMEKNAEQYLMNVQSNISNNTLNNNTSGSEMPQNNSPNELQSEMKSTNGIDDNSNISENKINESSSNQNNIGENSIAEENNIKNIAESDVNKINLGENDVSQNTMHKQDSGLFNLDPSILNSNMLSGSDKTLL
# [9] = molecular target: T1, HSP90 (Plasmodium falciparum 3D7); test: Binding affinity to Plasmodium falciparum HSP90 nucleotide binding domain by SPR analysis
# Outline: (§4)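 Purified PfHsp90 and PfGRP94 nucleotide-binding domains were amine-coupled to a CM5 chip (3000 and 7000 RU, respectively), with a blank reference surface. Seven compound concentrations (0.4 nM–1 mM) were injected in triplicate at 30 µL/min, 25 °C, in random order. Running buffer: 10 mM HEPES pH 7.4, 150 mM NaCl, 0.005% P20, 1% DMSO, 2 mM MgCl2. Kd came from double-referenced sensorgrams.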
# Plasmodium falciparum [10] = test: Binding affinity to Plasmodium falciparum GRP94 nucleotide binding domain by SPR analysis; outline: as §4
# Plasmodium berghei = test: Antiplasmodial activity against Plasmodium berghei ANKA infected in mouse assessed as inhibition of parasitemia at 50 mg/kg/day, po for 4 consecutive days starting from 2 hrs post infection by MSF assay relative to control; type: functional
# Outline: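 Swiss male mice (20 ± 2 g) infected ip with 10^7 P. berghei ANKA parasitized cells (day 0). Five per group dosed orally 2 h after infection and daily on days 0–3. Test compounds at 50 mg/kg/day in water:DMSO; chloroquine diphosphate at 3 mg/kg/day; vehicle controls. Parasitemia measured on day 4 by MSF assay; survival checked daily.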
Structure (SMILES),Ratio CC50/IC50 [1],CC50 [2],IC50 (Plasmodium falciparum [3]),CC50 [4],Ratio CC50/IC50 [5],IC50 (Plasmodium falciparum [6]),Activity (Plasmodium falciparum [7]),Activity [8],Activity [9],Activity (Plasmodium falciparum [10]),CC50 ([2]; HepG2A16 cells),"selectivity ratio ([5]; HepG2A16 cells, read-out: Ratio CC50/IC50)",inhibition (Plasmodium berghei)
"O=[N+]([O-])c1ccc(N2CCC(NCCC(O)c3ccc(F)c4ccccc34)CC2)c(C(F)(F)F)c1 (single isomer, unassigned; (-))",23,4.13 µM,0.87 µM,20 µM,32,1.79 µM,,,,,,,
Nc1ncnc2c1ncn2[C@@H]1O[C@H](COP(=O)(O)OP(=O)(O)O)[C@@H](O)[C@H]1O,,,,,,,Active,Active,,,,,
"N#Cc1ccc(N2CCC(NCCC(O)c3ccc(F)c4ccccc34)CC2)c(C(F)(F)F)c1 (single isomer, unassigned; (+))",29,79.9 µM,0.65 µM,18.8 µM,58,5.72 µM,,,,,,,
O=[N+]([O-])c1ccc(N2CCC(NCCC(O)c3ccc(F)c4ccccc34)CC2)c(C(F)(F)F)c1 (stereo in doubt; 8),,,,,,,inactive,inactive,inactive,inactive,,,
COc1ccccc1N1CCN(CCC(O)c2ccc(F)cc2)CC1 (stereo in doubt; 66),,,,,,,inactive,inactive,inactive,inactive,,,
Nc1ncnc2c1ncn2[C@@H]1O[C@H](COP(=O)(O)OP(=O)(O)OP(=O)(O)O)[C@@H](O)[C@H]1O,,,,,,,Active,Active,,,,,
N#Cc1ccc(N2CCC(NCCC(O)c3ccc(F)c4ccccc34)CC2)c(C(F)(F)F)c1 (stereo in doubt; (-)-72),28,27.8 µM,0.39 µM,11 µM,11,0.28 µM,,,,,,,
"OC(CCN1CCN(c2ccccc2C(F)(F)F)CC1)c1ccc(F)c2ccccc12 (single isomer, unassigned; (+))",51,,0.21 µM,10.8 µM,,0.54 µM,,,,,36.1 µM,172,
OC(CCN1CCN(c2ccccc2C(F)(F)F)CC1)c1ccc(F)c2ccccc12 (stereo in doubt; 55),,,,,,,inactive,inactive,inactive,inactive,,,inactive
"O=[N+]([O-])c1ccc(N2CCC(NCCC(O)c3ccc(F)c4ccccc34)CC2)c(C(F)(F)F)c1 (single isomer, unassigned; (+))",201,37.6 µM,0.19 µM,38.3 µM,420,0.48 µM,,,,,,,
"COc1ccccc1N1CCN(CCC(O)c2ccc(F)cc2)CC1 (single isomer, unassigned; (+))",8,,12.2 µM,96 µM,> 11.8,28.7 µM,,,,,> 145 µM,,
"COc1ccccc1N1CCN(CCC(O)c2ccc(F)cc2)CC1 (single isomer, unassigned; (-))",22,,0.66 µM,14.3 µM,> 219.9,1.24 µM,,,,,,,
N#Cc1ccc(N2CCC(NCCC(O)c3ccc(F)c4ccccc34)CC2)c(C(F)(F)F)c1 (stereo in doubt; 72),,,,,,,inactive,inactive,inactive,inactive,,,
"OC(CCN1CCN(c2ccccc2C(F)(F)F)CC1)c1ccc(F)c2ccccc12 (single isomer, unassigned; (-))",91,61.5 µM,0.2 µM,18.2 µM,308,0.88 µM,,,,,,,
